Activity calls are given as the source filed them. The rule behind the calls is not given here.
What was measured:
NCI-H1299 = assay: Downregulation of CHEK1 mRNA expression in human NCI-H1299 cells at 10 uM incubated for 48 hrs by qRT-PCR analysis; assay type: functional, cell-based
Summary of the method: (§1)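 Cells treated 48 h. Total RNA extracted with Trizol, reverse-transcribed, and SYBR RT-qPCR run: 95 °C 30 s, then 40 cycles of 95 °C 6 s and 60 °C 20 s. mRNA normalized to the DMSO-treated group. Mean SD of three independent experiments, t-test versus DMSO.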

[1] = target: T1, Protein cereblon/Histone-lysine N-methyltransferase EZH2 (Homo sapiens) (UniProt Q15910+Q96SW2); assay: PROTAC activity at CRBN E3 ligase/EZH2 in PRC2 complex in human WSUDLCL2 cells assessed as downregulation of EED expression at 1 uM pretreated with MG-132 for 4 hrs followed by compound addition and measured after 48 hrs by Western blot analysis; assay type: cell-based
Summary of the method: (§2)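 WSU-DLCL-2 cells pretreated 4 h with the named inhibitor, then compound added and incubated a further 48 h. EZH2, SUZ12, EED and RbAp48 measured by western blot (nitrocellulose transfer, skim-milk block, primary antibody overnight at 4 °C, chemiluminescent detection).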

[2] = target: T1, Protein cereblon/Histone-lysine N-methyltransferase EZH2 (Homo sapiens); assay: PROTAC activity at CRBN E3 ligase/EZH2 in PRC2 complex in human A2780 cells assessed as induction of EED degradation by measuring reduction in EED protein level at 1 uM incubated for 48 hrs by Western blot analysis; assay type: cell-based
Summary of the method: (§3)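 Cancer cell lines exposed to 1 μM compound for 48 h. Lysates immunoblotted (SDS-PAGE, nitrocellulose, 5% milk block, primary antibody overnight at 4 °C) for EZH2, SUZ12, EED, RbAp48 and H3K27me3. Bands quantified by densitometry and normalized to GAPDH.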

[3] = target: T1, Protein cereblon/Histone-lysine N-methyltransferase EZH2 (Homo sapiens); assay: PROTAC activity at CRBN E3 ligase/EZH2 in PRC2 complex in human LNCaP cells assessed as induction of EZH2 degradation by measuring reduction in EZH2 protein level at 1 uM incubated for 48 hrs by Western blot analysis; assay type: cell-based; summary of the method: as §3
[4] = target: T1, Protein cereblon/Histone-lysine N-methyltransferase EZH2 (Homo sapiens); assay: PROTAC activity at CRBN E3 ligase/EZH2 in PRC2 complex in human WSUDLCL2 cells assessed as induction of EZH2 degradation at 1 uM incubated for 48 hrs by Western blot analysis relative to control; assay type: cell-based
Summary of the method: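 WSU-DLCL-2 cells exposed to 1 μM compound for 48 h, with DMSO-treated cells as control. Bands quantified by densitometry and normalized to GAPDH. Mean SD from three independent experiments, t-test versus DMSO.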

[5] = target: T1, Protein cereblon/Histone-lysine N-methyltransferase EZH2 (Homo sapiens); assay: PROTAC activity at CRBN E3 ligase/EZH2 in PRC2 complex in human WSUDLCL2 cells assessed as downregulation of SUZ12 expression at 1 uM pretreated with lenalidomide for 4 hrs followed by compound addition and measured after 48 hrs by Western blot analysis; assay type: cell-based; summary of the method: as §2
[6] = target: T1, Protein cereblon/Histone-lysine N-methyltransferase EZH2 (Homo sapiens); assay: PROTAC activity at CRBN E3 ligase/EZH2 in PRC2 complex in human WSUDLCL2 cells assessed as downregulation of SUZ12 expression at 1 uM pretreated with MLN4924 for 4 hrs followed by compound addition and measured after 48 hrs by Western blot analysis; assay type: cell-based; summary of the method: as §2
[7] = target: T1, Protein cereblon/Histone-lysine N-methyltransferase EZH2 (Homo sapiens); assay: PROTAC activity at CRBN E3 ligase/EZH2 in PRC2 complex in human WSUDLCL2 cells assessed as increase in EZH2 ubiquitination at 1 uM measured after 48 hrs by co-immunoprecipitation assay; assay type: cell-based
Summary of the method: (§4)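 WSU-DLCL-2 cells treated with 1 μM compound for 48 h and lysed in RIPA buffer. Lysates incubated with antibodies overnight at 4 °C, then 3 h with Protein G agarose beads at 4 °C. Proteins eluted in IP buffer and ubiquitination of the target probed by immunoblot.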

[8] = target: T1, Protein cereblon/Histone-lysine N-methyltransferase EZH2 (Homo sapiens); assay: PROTAC activity at CRBN E3 ligase/EZH2 in PRC2 complex in human SK-OV-3 cells assessed as induction of EZH2 degradation by measuring reduction in EZH2 protein level at 1 uM incubated for 48 hrs by Western blot analysis; assay type: cell-based
Summary of the method: (§5)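 Cells cultured in DMEM or RPMI 1640 with 10% FBS and 1% penicillin-streptomycin, 37 °C, 5% CO2; exposed to 1 μM compound for 48 h. Lysates run on SDS-PAGE and transferred to nitrocellulose. Blocked 2 h in 5% skim milk, primary antibody overnight at 4 °C, then secondary antibody. Chemiluminescent detection of PRC2 subunits and H3K27me3.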

[9] = target: T1, Protein cereblon/Histone-lysine N-methyltransferase EZH2 (Homo sapiens); assay: PROTAC activity at CRBN E3 ligase/EZH2 in PRC2 complex in human SK-OV-3 cells assessed as induction of SUZ12 degradation by measuring reduction in SUZ12 protein level at 1 uM incubated for 48 hrs by Western blot analysis; assay type: cell-based; summary of the method: as §5
[10] = target: T1, Protein cereblon/Histone-lysine N-methyltransferase EZH2 (Homo sapiens); assay: PROTAC activity at CRBN E3 ligase/EZH2 in PRC2 complex in human LNCaP cells assessed as induction of SUZ12 degradation by measuring reduction in SUZ12 protein level at 1 uM incubated for 48 hrs by Western blot analysis; assay type: cell-based; summary of the method: as §5
WSUDLCL2 = assay: Effect on Histone H3 methylation in human WSUDLCL2 cells assessed as reduction in H3K4me3 levels at upto 10 uM incubated for 48 hrs by Western blot analysis; assay type: functional, cell-based; settings: dose microM <=10, time 48.0 hrs
Summary of the method: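 Lysates run on SDS-PAGE and transferred to nitrocellulose. Membranes blocked with 5% skim milk for 2 h, primary antibody applied overnight at 4 °C, then secondary antibody and chemiluminescent detection of histone H3 methylation marks.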

[11] = target: T1, Protein cereblon/Histone-lysine N-methyltransferase EZH2 (Homo sapiens); assay: PROTAC activity at CRBN E3 ligase/EZH2 in PRC2 complex in human WSUDLCL2 cells assessed as downregulation of EED expression at 1 uM pretreated with lenalidomide for 4 hrs followed by compound addition and measured after 48 hrs by Western blot analysis; assay type: cell-based; summary of the method: as §2
[12] = target: T1, Protein cereblon/Histone-lysine N-methyltransferase EZH2 (Homo sapiens); assay: PROTAC activity at CRBN E3 ligase/EZH2 in PRC2 complex in human WSUDLCL2 cells assessed as increase in EED ubiquitination at 1 uM measured after 48 hrs by co-immunoprecipitation assay; assay type: cell-based; summary of the method: as §4
[13] = target: T1, Protein cereblon/Histone-lysine N-methyltransferase EZH2 (Homo sapiens); assay: PROTAC activity at CRBN E3 ligase/EZH2 in PRC2 complex in human WSUDLCL2 cells assessed as downregulation of RbAp48 expression at 1 uM pretreated with GSK126 for 4 hrs followed by compound addition and measured after 48 hrs by Western blot analysis; assay type: cell-based; summary of the method: as §2
[14] = target: T1, Protein cereblon/Histone-lysine N-methyltransferase EZH2 (Homo sapiens); assay: PROTAC activity at CRBN E3 ligase/EZH2 in PRC2 complex in human WSUDLCL2 cells assessed as reduction in H3K27me3 protein level at 1 uM measured after 48 to 72 hrs by Western blot analysis; assay type: cell-based; settings: time 48-72 hrs
[15] = target: T1, Protein cereblon/Histone-lysine N-methyltransferase EZH2 (Homo sapiens); assay: PROTAC activity at CRBN E3 ligase/EZH2 in PRC2 complex in human WSUDLCL2 cells assessed as induction of EZH2 degradation at 10 uM incubated for 48 hrs by Western blot analysis; assay type: cell-based
Pfeiffer = assay: Upregulation of TXINP mRNA expression in human Pfeiffer cells at 1 uM incubated for 48 hrs by qRT-PCR analysis; assay type: functional, cell-based
Summary of the method: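 WSU-DLCL-2 or Pfeiffer cells treated 48 h. Trizol RNA extraction, reverse transcription, SYBR qPCR (95 °C 30 s; 40 cycles of 95 °C 6 s, 60 °C 20 s). mRNA normalized to DMSO-treated cells; mean ± SD of three independent experiments, t-test.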

A549 = assay: Downregulation of TACC3 mRNA expression in human A549 cells at 10 uM incubated for 48 hrs by qRT-PCR analysis; assay type: functional, cell-based; summary of the method: as §1

T1 sequence (Q15910 whole entry, looked up): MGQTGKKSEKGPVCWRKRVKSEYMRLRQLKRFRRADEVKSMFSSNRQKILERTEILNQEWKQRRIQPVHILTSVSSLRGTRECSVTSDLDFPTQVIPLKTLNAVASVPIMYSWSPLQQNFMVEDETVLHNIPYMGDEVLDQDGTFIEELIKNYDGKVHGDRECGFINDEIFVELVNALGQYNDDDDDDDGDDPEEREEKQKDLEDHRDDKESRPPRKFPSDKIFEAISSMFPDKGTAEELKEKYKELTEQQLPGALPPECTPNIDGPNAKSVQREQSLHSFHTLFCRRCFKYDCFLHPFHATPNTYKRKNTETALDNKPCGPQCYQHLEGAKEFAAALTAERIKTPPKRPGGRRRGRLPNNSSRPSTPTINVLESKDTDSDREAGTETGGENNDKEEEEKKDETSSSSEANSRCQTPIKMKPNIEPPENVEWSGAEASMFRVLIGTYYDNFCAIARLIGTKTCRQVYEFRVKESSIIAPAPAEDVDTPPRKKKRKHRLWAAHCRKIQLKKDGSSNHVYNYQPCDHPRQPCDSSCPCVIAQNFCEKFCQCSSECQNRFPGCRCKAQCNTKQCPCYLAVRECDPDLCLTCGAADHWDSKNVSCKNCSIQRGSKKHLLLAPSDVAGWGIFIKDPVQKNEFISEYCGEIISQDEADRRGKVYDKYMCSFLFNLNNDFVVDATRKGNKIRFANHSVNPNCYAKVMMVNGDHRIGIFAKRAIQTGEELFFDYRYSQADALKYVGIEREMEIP
T1 sequence (Q96SW2 whole entry, looked up): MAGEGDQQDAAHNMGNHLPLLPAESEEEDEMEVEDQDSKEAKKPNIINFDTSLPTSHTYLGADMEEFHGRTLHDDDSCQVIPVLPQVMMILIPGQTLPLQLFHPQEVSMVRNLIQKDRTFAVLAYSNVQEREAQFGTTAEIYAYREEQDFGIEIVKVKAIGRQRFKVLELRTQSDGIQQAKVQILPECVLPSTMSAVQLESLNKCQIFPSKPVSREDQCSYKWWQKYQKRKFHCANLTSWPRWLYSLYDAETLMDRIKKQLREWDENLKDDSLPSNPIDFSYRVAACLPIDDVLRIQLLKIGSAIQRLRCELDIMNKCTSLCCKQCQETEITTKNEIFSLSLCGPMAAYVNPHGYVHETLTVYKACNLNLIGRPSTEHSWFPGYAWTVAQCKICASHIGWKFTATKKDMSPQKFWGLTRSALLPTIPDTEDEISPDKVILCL

Activity [1]: inactive
Activity [2]: Active
Activity [3]: Active
Activity [4]: 72%
Activity [5]: inactive
Activity [6]: inactive
Activity [7]: Active
Activity [8]: Active
Activity [9]: Active
Activity [10]: Active
Activity [11]: inactive
Activity [12]: Active
Activity [13]: inactive
Activity [14]: Active
Activity [15]: inactive
SMILES: CCN(c1cc(-c2ccc(CN3CCN(CCCCCCCOc4cccc5c4C(=O)N(C4CCC(=O)NC4=O)C5=O)CC3)cc2)cc(C(=O)NCc2c(C)cc(C)[nH]c2=O)c1C)C1CCOCC1 (centres undefined)
Activity (NCI-H1299): Active
Activity (WSUDLCL2): inactive
Activity (Pfeiffer): inactive
Activity (A549): Active
